Source: ChEMBL document CHEMBL4765412, “(±)-trans-2-phenyl-2,3-dihydrobenzofurans as leishmanicidal agents: Synthesis, in vitro evaluation and SAR analysis” (Eur J Med Chem, 2020)

Assays:
L6 = assay: Cytotoxicity against rat L6 cells assessed as reduction in cell viability incubated for 70 hrs by resazurin staining based inverted microscopic analysis; settings: L6, 70 h
Procedure, shortened: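 Rat L-6 skeletal myoblast line; racemates tested unless stated.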

[1] = Selectivity index, ratio of IC50 for cytotoxicity against rat L6 cells to IC50 for antileishmanial activity against Leishmania donovani MHOM/ET/67/L82 amastigotes; format: toxicity, cell-based; settings: for selectivity ratio: read-out: Ratio IC50
Leishmania donovani = assay: Antileishmanial activity against Leishmania donovani MHOM/ET/67/L82 amastigotes assessed as growth inhibition incubated for 70 hrs by resazurin based inverted microscopic analysis; format: functional, organism-based
Procedure, shortened: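 Axenic L. donovani amastigotes (MHOM/ET/67/L82); racemates tested unless stated; miltefosine as positive control. Some values come from a separate run and were rescaled by that run's relative miltefosine IC50.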

[2] = Leishmania donovani, MHOM/ET/67/L82, 70 h

Row | Compound | IC50 (L6) [µM] | selectivity ratio [1] | IC50 (Leishmania donovani; [2]) [µM] | Ratio IC50 [1] | IC50 (Leishmania donovani) [µM]
1 | CC(C)OC(=O)/C=C/c1cc(O)c2c(c1)[C@@H](C(=O)OC(C)C)[C@H](c1ccc(O)c(O)c1)O2 | 10.6 | 16.4 | 0.65 | – | –
2 | CC(C)OC(=O)/C=C/c1cc(O)c2c(c1)[C@H](C(=O)OC(C)C)[C@@H](c1ccc(O)c(O)c1)O2 | – | – | – | 19.3 | 0.53
3 | COC(=O)/C=C/c1cc(O)c2c(c1)[C@H](C(=O)OC)[C@@H](c1ccc(O)c(O)c1)O2 (racemic) | 0.37 | 0.03 | 12.6 | – | –
4 | COC(=O)/C=C/c1ccc2c(c1)[C@H](C(=O)OC)[C@@H](c1ccc(O)cc1)O2 (racemic) | 23.2 | 3 | 7.84 | – | –
5 | COc1cc([C@H]2Oc3c(OC)cc(/C=C/CO)cc3[C@@H]2CO)ccc1O (racemic) | 74.2 | 0.5 | 160 | – | –
6 | COC(=O)/C=C/c1cc(OC)c2c(c1)[C@H](C(=O)OC)[C@@H](c1ccc(O)c(OC)c1)O2 (racemic) | 2.43 | 0.2 | 10.6 | – | –
7 | CC(C)NC(=O)/C=C/c1cc(O)c2c(c1)[C@H](C(=O)NC(C)C)[C@@H](c1ccc(O)c(O)c1)O2 (racemic) | 55.5 | 0.7 | 82.3 | – | –
8 | COc1cc([C@H]2Oc3ccc(Br)cc3[C@@H]2CO)c(Br)cc1O (racemic) | 40.6 | 3.8 | 10.7 | – | –
9 | COc1cc(Br)c([C@H]2Oc3ccc(Br)cc3[C@@H]2CO)cc1OC (racemic) | 21 | 1.8 | 11.4 | – | –
10 | COc1cc([C@H]2Oc3ccc(Cl)cc3[C@@H]2C)cc(Cl)c1O (racemic) | 64.2 | 4.8 | 13.4 | – | –
11 | OC[C@H]1c2ccccc2O[C@@H]1c1ccc(O)cc1 (racemic) | 217 | 1.4 | 158 | – | –
12 | COc1cc([C@H]2Oc3c(OC)cc(/C=C/C(=O)OC(C)C)cc3[C@@H]2C(=O)OC(C)C)ccc1O (racemic) | 10.3 | 2.6 | 3.95 | – | –
13 | CC(C)(C)OC(=O)/C=C/c1cc(F)c2c(c1)[C@H](C(=O)OC(C)(C)C)[C@@H](c1ccc(O)c(F)c1)O2 (racemic) | 9.22 | 4.7 | 1.97 | – | –
14 | CC(C)(C)CC(=O)/C=C/c1cc(O)c2c(c1)[C@H](C(=O)CC(C)(C)C)[C@@H](c1ccc(O)c(O)c1)O2 (racemic) | 2.45 | 0.7 | 3.42 | – | –
15 | COc1cc([C@H]2Oc3ccc(Br)cc3[C@@H]2CO)cc(Br)c1O (racemic) | 45.4 | 3.8 | 12.1 | – | –
16 | COc1cc([C@H]2Oc3ccc(Br)cc3[C@@H]2C)c(Br)cc1O (racemic) | 18.2 | 1.2 | 15 | – | –
17 | CCCCOC(=O)/C=C/c1cc(OC)c2c(c1)[C@H](C(=O)OCCCC)[C@@H](c1ccc(O)c(OC)c1)O2 (racemic) | 8.18 | 2.6 | 3.11 | – | –
18 | COc1cc([C@H]2Oc3c(OC)cc(/C=C/C(=O)NC(C)C)cc3[C@@H]2C(=O)NC(C)C)ccc1O (racemic) | 77.2 | 1.4 | 53.6 | – | –
19 | CC(C)(C)OC(=O)/C=C/c1cc(O)c2c(c1)[C@H](C(=O)OC(C)(C)C)[C@@H](c1ccc(O)c(O)c1)O2 (racemic) | 9.05 | 5.5 | 1.66 | – | –

Row | Compound | IC50 (L6) [µM] | selectivity ratio [1] | IC50 (Leishmania donovani; [2]) [µM] | Ratio IC50 [1] | IC50 (Leishmania donovani) [µM]
20 | COc1cc([C@H]2Oc3ccc(Br)cc3[C@@H]2C)ccc1O (racemic) | 13.1 | 0.5 | 24.8 | – | –
21 | COc1ccc([C@H]2Oc3ccc(C=O)cc3[C@@H]2C)cc1 (racemic) | 43.8 | 1.4 | 30.5 | – | –
22 | CCOC(=O)/C=C/c1ccc2c(c1)[C@H](C(=O)OCC)[C@@H](c1ccc(O)cc1)O2 (racemic) | 26.3 | 3.5 | 7.45 | – | –
23 | CC(=O)OC[C@H]1c2cc(Br)ccc2O[C@@H]1c1ccc(O)cc1 (racemic) | 55.5 | 4 | 13.7 | – | –
24 | CCOC(=O)/C=C/c1cc(O)c2c(c1)[C@H](C(=O)OCC)[C@@H](c1ccc(O)c(O)c1)O2 (racemic) | 9.99 | 2.6 | 3.87 | – | –
25 | COc1ccc([C@H]2Oc3ccccc3[C@@H]2COC(C)=O)cc1 (racemic) | 43.9 | 0.8 | 58.4 | – | –
26 | COc1cc([C@H]2Oc3c(OC)cc(/C=C/C(=O)NCCO)cc3[C@@H]2C(=O)NCCO)ccc1O (racemic) | 212 | 1 | 212 | – | –
27 | CC(C)CC(=O)/C=C/c1cc(O)c2c(c1)[C@H](C(=O)CC(C)C)[C@@H](c1ccc(O)c(O)c1)O2 (racemic) | 5 | 1.1 | 4.42 | – | –
28 | CC(C)OC(=O)/C=C/c1ccc2c(c1)[C@H](C(=O)OC(C)C)[C@@H](c1ccc(O)cc1)O2 (racemic) | 14.3 | 3.4 | 4.21 | – | –
29 | CC(C)(C)OC(=O)/C=C/c1ccc2c(c1)[C@H](C(=O)OC(C)(C)C)[C@@H](c1ccc(O)cc1)O2 (racemic) | 13.3 | 2.2 | 6.07 | – | –
30 | COc1cc([C@H]2Oc3ccc(Cl)cc3[C@@H]2C)ccc1O (racemic) | 55.4 | 3.4 | 16.1 | – | –
31 | OC[C@H]1c2ccccc2O[C@@H]1c1ccc(O)c(Br)c1 (racemic) | 115 | 2.6 | 43.8 | – | –
32 | CCCCOC(=O)/C=C/c1cc(O)c2c(c1)[C@H](C(=O)OCCCC)[C@@H](c1ccc(O)c(O)c1)O2 (racemic) | 9.34 | 5.6 | 1.66 | – | –
33 | COc1ccc([C@H]2Oc3ccc(Br)cc3[C@@H]2C)cc1Br (racemic) | 39.7 | 1.3 | 29.7 | – | –
34 | OC[C@H]1c2cc(Br)ccc2O[C@@H]1c1ccc(O)c(Br)c1 (racemic) | 64.8 | 3 | 21.8 | – | –
35 | COc1cc([C@H]2Oc3ccc(Br)cc3[C@@H]2C)cc(Br)c1O (racemic) | 44.8 | 2.6 | 17.2 | – | –
36 | CCCNC(=O)/C=C/c1cc(OC)c2c(c1)[C@H](C(=O)NCCC)[C@@H](c1ccc(O)c(OC)c1)O2 (racemic) | 73.8 | 8.3 | 8.88 | – | –
37 | COc1cc([C@H]2Oc3ccccc3[C@@H]2C)ccc1O (racemic) | 84.4 | 1.4 | 59 | – | –
38 | COc1ccc([C@H]2Oc3ccccc3[C@@H]2CO)cc1OC (racemic) | 53.7 | 0.4 | 136 | – | –

Row | Compound | IC50 (L6) [µM] | selectivity ratio [1] | IC50 (Leishmania donovani; [2]) [µM] | Ratio IC50 [1] | IC50 (Leishmania donovani) [µM]
39 | CCCCCCCCOC(=O)/C=C/c1cc(O)c2c(c1)[C@H](C(=O)OCCCCCCCC)[C@@H](c1ccc(O)c(O)c1)O2 (racemic) | 19.1 | 0.8 | 23.5 | – | –
40 | COc1ccc([C@H]2Oc3ccccc3[C@@H]2C)cc1 (racemic) | 154 | 1.6 | 99.9 | – | –
41 | OC[C@H]1c2cc(Br)ccc2O[C@@H]1c1ccc(O)cc1 (racemic) | 22 | 1.2 | 18.8 | – | –
42 | COc1cc([C@H]2Oc3c(OC)cc(/C=C/C(=O)O)cc3[C@@H]2C(=O)O)ccc1O (racemic) | 259 | 37.6 | 6.89 | – | –
43 | CCOC(=O)/C=C/c1cc(OC)c2c(c1)[C@H](C(=O)OCC)[C@@H](c1ccc(O)c(OC)c1)O2 (racemic) | 4.42 | 0.5 | 9.1 | – | –
44 | COc1cc([C@H]2Oc3ccc(Br)cc3[C@@H]2CO)ccc1O (racemic) | 32.3 | 1.1 | 30.5 | – | –
45 | COc1cc([C@H]2Oc3ccccc3[C@@H]2CO)ccc1O (racemic) | 58 | 0.3 | 185 | – | –
46 | COc1cc([C@H]2Oc3c(OC)cc(/C=C/C(=O)OC(C)(C)C)cc3[C@@H]2C(=O)OC(C)(C)C)ccc1O (racemic) | 11.4 | 5.4 | 2.1 | – | –
47 | CCCCOC(=O)/C=C/c1ccc2c(c1)[C@H](C(=O)OCCCC)[C@@H](c1ccc(O)cc1)O2 (racemic) | 14.3 | 1.3 | 10.8 | – | –
48 | COc1ccc([C@H]2Oc3ccc(Br)cc3[C@@H]2C)cc1 (racemic) | 60.3 | 1.9 | 31.8 | – | –
49 | COc1ccc([C@H]2Oc3ccc(Br)cc3[C@@H]2CO)cc1OC (racemic) | 21.2 | 0.6 | 33.8 | – | –
50 | OC[C@H]1c2ccccc2O[C@@H]1c1ccccc1Br (racemic) | 25.4 | 1.2 | 21.7 | – | –
51 | COc1ccc([C@H]2Oc3ccccc3[C@@H]2CO)cc1 (racemic) | 43.6 | 0.6 | 70.3 | – | –
52 | C=CCOC(=O)/C=C/c1cc(O)c2c(c1)[C@H](C(=O)OCC=C)[C@@H](c1ccc(O)c(O)c1)O2 (racemic) | 6.41 | 1 | 6.32 | – | –
53 | COc1cc([C@H]2Oc3c(OC)cc(/C=C/C(=O)CC(C)C)cc3[C@@H]2C(=O)CC(C)C)ccc1O (racemic) | 5.29 | 1.4 | 3.81 | – | –
54 | COc1ccc([C@H]2Oc3ccc(/C=C/C(C)=O)cc3[C@@H]2C)cc1 (racemic) | 9.35 | 0.5 | 17.4 | – | –
55 | OC[C@H]1c2ccccc2O[C@@H]1c1cc(Br)c(O)c(Br)c1 (racemic) | 109 | 10.8 | 10.1 | – | –
56 | CCCCCCCCCCCCCCCCOP(=O)([O-])OCC[N+](C)(C)C [MILTEFOSINE] | – | – | 0.77 | – | –
